A short description of data set [1]: Clearance in BALB/c mouse at 2 mg/kg, iv measured up to 24 hrs by LC-MS/MS analysis. To be noted: in vivo.
The nature of data set [2]: Dissociation constant, pKa of the compound by UV spectrometric titration method. It is filed as physicochemical.
The target of data set [3] is Cyclin-dependent kinase 4/cyclin D1 (Homo sapiens) (UniProt P11802+P24385). Nature of the data set: Inhibition of CDK4/cyclin-D1 (unknown origin) at 1 uM. It is filed as protein-complex assay. The essentials: (§1)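 Residual activity of each kinase with compound at 1 µM, measured in a contracted radioisotope-based kinase profiling assay and expressed as % kinase activity remaining.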

Data set [4] is described as follows: Half life in BALB/c mouse at 10 mg/kg, po measured up to 24 hrs by LC-MS/MS analysis. To be noted: in vivo.
In data set [5] the target is Cyclin-dependent kinase 1/cyclin B1 (Homo sapiens, UniProt P06493). Nature of the data set: Inhibition of CDK1/cyclin-B (unknown origin). It is filed as protein-complex assay. The method in brief:
(§2)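 IC50 measured in a contracted radiometric kinase assay with ATP at the experimentally determined Km(ATP) of each kinase. Apparent Ki was derived by Cheng-Prusoff: Ki = IC50/(1+[ATP]/Km(ATP)).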

Data set [6] addresses CDK17/Cyclin-Y (Homo sapiens) (UniProt Q00537+Q8ND76). Kind of data set: Inhibition of CDK17/Cyclin Y (unknown origin) at 1 uM. The format is protein-complex assay. The essentials: as §1
The target of data set [7] is CDK2/Cyclin A2 (Homo sapiens) (UniProt P24941+P20248). Kind of data set: Inhibition of CDK2/cyclin-A (unknown origin) at 1 uM. It is filed as protein-complex assay. The essentials:
as §1

Data set [8] has as its target Cyclin-dependent kinase 1/cyclin B1 (Homo sapiens) (UniProt P06493+P14635). Nature of the data set: Inhibition of CDK1/cyclin-B (unknown origin) at 1 uM relative to control. It is filed as protein-complex assay. The essentials: as §1
A further data set addresses CDK9/cyclin T1 (Homo sapiens, UniProt P50750). Kind of data set: Inhibition of CDK9/Cyclin T1 (unknown origin). It is filed as protein-complex assay. The essentials: as §2
Data set [9] deals with Glycogen synthase kinase-3 beta (Homo sapiens), P49841 [UNDEFINED MUTATION]. Nature of the data set: Inhibition of human GSKbeta H350L mutant (2 to 3nd residues) at 1 uM using YRRAAVPPSPSLSRHSSPHQS(p) EDEEE as substrate incubated for 40 mins in presence of [gamma-33P]-ATP by scintillation counting method relative to control. The method in brief: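 Single-point screen of residual kinase activity (%) at 1 µM compound. Run as a contract radiometric [γ-33P]-ATP kinase assay, either the KinaseProfiler service or the HotSpot assay. ATP was set at the experimentally determined Km(ATP) of each kinase.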

A short description of data set [10]: Cmax in BALB/c mouse at 2 mg/kg, iv measured up to 24 hrs by LC-MS/MS analysis. To be noted: in vivo.
A short description of data set [11]: AUC in BALB/c mouse at 10 mg/kg, po measured up to 24 hrs by LC-MS/MS analysis. To be noted: in vivo.
A short description of data set [12]: Cmax in BALB/c mouse at 10 mg/kg, po measured up to 24 hrs by LC-MS/MS analysis. To be noted: in vivo.
Data set [13] can be described thus: AUC in BALB/c mouse at 2 mg/kg, iv measured up to 24 hrs by LC-MS/MS analysis. To be noted: in vivo.

SMILES strings stand for the structures. Activity calls are given as the source filed them. The calls are words filed in the database; no cut-off is given here.

Chain of CDK9/cyclin T1 (O60563 whole entry): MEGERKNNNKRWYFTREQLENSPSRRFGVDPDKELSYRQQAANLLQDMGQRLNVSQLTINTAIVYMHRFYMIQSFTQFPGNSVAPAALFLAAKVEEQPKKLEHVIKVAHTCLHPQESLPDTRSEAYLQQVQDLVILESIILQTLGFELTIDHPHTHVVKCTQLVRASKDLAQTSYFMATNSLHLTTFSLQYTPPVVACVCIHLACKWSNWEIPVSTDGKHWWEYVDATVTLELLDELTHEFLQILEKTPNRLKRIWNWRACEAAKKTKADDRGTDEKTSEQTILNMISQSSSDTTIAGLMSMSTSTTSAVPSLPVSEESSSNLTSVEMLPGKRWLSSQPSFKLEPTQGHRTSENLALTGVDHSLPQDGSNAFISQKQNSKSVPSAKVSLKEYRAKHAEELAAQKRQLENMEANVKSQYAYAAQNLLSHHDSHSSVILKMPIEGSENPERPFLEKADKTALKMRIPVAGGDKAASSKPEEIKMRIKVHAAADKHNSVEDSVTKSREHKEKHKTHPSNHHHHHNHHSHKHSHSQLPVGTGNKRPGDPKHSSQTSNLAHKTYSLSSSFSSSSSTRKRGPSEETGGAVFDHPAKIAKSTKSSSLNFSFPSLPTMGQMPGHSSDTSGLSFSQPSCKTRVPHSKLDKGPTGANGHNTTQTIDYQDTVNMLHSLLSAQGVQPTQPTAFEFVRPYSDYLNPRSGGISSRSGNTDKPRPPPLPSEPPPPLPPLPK
Chain of CDK9/cyclin T1 (P50750 whole entry): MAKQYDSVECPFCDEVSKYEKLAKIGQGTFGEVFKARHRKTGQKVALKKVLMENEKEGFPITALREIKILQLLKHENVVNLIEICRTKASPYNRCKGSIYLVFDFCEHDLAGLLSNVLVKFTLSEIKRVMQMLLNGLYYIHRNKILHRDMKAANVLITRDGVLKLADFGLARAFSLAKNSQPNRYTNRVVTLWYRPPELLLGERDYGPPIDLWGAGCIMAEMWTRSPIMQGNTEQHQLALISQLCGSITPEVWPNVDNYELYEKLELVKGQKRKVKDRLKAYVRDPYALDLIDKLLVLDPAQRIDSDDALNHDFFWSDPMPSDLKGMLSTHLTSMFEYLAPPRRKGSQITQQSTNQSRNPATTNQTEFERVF
Chain of Cyclin-dependent kinase 1/cyclin B1 (Homo sapiens) (P06493 whole entry, looked up): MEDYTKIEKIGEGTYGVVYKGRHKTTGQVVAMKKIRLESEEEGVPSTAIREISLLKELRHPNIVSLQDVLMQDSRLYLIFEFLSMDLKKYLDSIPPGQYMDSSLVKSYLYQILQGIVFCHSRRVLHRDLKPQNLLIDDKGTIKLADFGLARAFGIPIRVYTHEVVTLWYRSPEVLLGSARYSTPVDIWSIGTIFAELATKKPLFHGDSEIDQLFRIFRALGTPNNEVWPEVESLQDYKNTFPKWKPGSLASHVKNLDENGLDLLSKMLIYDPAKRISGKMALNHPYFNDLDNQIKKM
Chain of Cyclin-dependent kinase 1/cyclin B1 (Homo sapiens) (P14635 whole entry, looked up): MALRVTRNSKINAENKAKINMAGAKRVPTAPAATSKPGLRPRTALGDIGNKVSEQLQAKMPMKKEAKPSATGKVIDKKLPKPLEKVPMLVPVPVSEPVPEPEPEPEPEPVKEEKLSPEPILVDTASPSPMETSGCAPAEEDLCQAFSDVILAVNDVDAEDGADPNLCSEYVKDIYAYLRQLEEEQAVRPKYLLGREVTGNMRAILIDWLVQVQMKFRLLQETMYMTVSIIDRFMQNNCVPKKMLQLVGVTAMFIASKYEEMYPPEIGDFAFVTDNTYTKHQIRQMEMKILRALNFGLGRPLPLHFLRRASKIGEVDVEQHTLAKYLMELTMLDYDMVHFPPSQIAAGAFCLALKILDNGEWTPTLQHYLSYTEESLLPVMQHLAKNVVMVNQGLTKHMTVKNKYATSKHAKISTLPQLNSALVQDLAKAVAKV
Chain of Cyclin-dependent kinase 1/cyclin B1 (P06493 whole entry): as the sequence (P06493 whole entry, looked up) above
Chain of Cyclin-dependent kinase 1/cyclin B1 (P14635 whole entry, further chain): as the sequence (P14635 whole entry, looked up) above
Chain of CDK17/Cyclin-Y (Homo sapiens) (Q00537 whole entry): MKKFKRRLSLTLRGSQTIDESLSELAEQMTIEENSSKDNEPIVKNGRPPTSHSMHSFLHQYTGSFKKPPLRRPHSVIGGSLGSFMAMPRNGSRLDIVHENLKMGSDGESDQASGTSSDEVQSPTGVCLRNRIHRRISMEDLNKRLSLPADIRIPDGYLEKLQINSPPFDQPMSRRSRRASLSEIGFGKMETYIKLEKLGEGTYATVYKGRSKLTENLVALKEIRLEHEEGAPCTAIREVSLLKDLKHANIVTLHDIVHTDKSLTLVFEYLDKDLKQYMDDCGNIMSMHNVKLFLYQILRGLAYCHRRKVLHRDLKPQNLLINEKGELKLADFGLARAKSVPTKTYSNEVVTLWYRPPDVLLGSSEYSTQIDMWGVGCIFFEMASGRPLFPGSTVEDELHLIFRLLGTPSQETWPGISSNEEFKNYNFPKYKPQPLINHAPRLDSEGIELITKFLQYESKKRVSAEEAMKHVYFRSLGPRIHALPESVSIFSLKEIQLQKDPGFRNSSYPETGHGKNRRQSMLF
Chain of CDK17/Cyclin-Y (Homo sapiens) (Q8ND76 2-341 partner limits assumed): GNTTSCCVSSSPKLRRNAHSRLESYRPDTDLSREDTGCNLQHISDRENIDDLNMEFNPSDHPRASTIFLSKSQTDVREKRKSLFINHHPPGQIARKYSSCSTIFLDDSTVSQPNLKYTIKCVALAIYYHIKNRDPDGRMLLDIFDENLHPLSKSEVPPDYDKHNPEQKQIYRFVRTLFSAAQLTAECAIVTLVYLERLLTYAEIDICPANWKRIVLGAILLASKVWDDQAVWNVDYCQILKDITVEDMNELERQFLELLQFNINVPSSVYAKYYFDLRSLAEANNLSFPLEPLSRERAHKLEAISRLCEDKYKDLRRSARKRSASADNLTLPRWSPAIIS
Chain of Glycogen synthase kinase-3 beta (Homo sapiens), P49841 [UNDEFINED MUTATION] (P49841 whole entry, looked up, stated change not applied): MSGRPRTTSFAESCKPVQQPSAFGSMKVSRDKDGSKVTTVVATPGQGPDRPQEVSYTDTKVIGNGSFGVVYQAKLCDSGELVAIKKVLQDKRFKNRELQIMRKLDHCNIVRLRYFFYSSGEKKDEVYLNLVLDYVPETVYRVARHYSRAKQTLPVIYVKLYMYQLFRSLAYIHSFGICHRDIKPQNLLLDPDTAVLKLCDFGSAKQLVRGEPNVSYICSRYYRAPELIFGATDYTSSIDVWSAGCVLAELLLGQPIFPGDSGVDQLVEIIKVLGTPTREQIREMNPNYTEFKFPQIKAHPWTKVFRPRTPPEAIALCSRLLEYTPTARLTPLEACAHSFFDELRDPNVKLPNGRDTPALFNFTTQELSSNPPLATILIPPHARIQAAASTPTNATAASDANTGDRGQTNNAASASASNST

`O=C1NCCC12CCN(c1c(Cl)cncc1-c1cc3ccccc3o1)CC2` had a clearance in data set [1] of 63 mL/min/kg. For the same compound, the pKa in data set [2] turned out to be 4.9. The inhibition result in [3], in [6] and in data set [7] was “inactive” throughout. The half-life in [4] was 66.6 min. The Ki amounted to 1890 nM in data set [5] and 1770 nM at CDK9/cyclin T1. The inhibition in data set [8] and in [9] was over 50% throughout. Further, the Cmax in data set [10] amounted to 3.44 µM; in [12], 5.01 µM. Besides, the area under the curve (AUC) at 24 h in data set [11] worked out at 2.3 µM·h; in data set [13], 1.39 µM·h.

The record behind these values is ChEMBL document CHEMBL4732199, “Potent and orally bioavailable CDK8 inhibitors: Design, synthesis, structure-activity relationship analysis and biological evaluation” (Eur J Med Chem, 2021).
